In ChEMBL document CHEMBL3124858, “Drug design targeting protein-protein interactions (PPIs) using multiple ligand simultaneous docking (MLSD) and drug repositioning: discovery of raloxifene and bazedoxifene as novel inhibitors of IL-6/GP130 interface” (J Med Chem, 2014):
The source made the active and inactive calls. The calls are words filed in the database; no cut-off is given here.

Key:
[1] = molecular target: LIFR/GP130 (Homo sapiens) (UniProt P40189+P42702); experiment: Inhibition of LIFR/GP130 interaction in human PANC-1 cells assessed as inhibition of LIF-induced STAT3 phosphorylation at Y705 at 25 uM after 24 hrs by Western blot analysis; type: cell-based
Chain of LIFR/GP130 (Homo sapiens) (P42702 whole entry, looked up, one chain of several): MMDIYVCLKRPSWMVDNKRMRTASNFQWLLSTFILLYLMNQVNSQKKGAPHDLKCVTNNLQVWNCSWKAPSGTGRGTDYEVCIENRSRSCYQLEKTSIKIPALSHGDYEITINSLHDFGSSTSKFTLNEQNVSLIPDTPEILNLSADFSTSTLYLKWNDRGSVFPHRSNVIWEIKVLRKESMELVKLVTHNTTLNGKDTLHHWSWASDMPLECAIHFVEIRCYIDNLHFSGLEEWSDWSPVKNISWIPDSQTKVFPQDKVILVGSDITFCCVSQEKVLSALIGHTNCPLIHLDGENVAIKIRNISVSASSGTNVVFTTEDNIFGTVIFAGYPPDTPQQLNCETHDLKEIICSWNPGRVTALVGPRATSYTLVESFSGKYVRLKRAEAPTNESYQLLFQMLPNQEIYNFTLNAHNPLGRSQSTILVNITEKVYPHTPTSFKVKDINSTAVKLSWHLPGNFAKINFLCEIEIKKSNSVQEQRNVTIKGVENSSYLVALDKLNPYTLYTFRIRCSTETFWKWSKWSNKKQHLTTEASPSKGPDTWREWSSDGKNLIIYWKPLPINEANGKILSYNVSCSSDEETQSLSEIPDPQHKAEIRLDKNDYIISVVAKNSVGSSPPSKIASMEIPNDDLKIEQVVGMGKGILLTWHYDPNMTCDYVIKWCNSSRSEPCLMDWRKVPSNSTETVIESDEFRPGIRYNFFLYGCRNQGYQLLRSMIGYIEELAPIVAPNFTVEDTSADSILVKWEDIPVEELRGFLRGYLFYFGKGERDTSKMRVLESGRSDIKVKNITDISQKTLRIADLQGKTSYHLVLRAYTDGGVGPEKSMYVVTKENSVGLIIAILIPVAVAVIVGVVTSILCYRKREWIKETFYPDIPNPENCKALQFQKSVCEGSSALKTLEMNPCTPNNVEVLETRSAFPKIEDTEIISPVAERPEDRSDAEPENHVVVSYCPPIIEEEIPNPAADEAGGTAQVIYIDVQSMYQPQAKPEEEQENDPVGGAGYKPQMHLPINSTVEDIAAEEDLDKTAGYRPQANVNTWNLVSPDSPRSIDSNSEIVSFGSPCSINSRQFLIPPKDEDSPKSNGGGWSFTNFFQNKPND

[2] = Cytotoxicity against human MIAPaCa2 cells assessed as cell viability; type: functional, cell-based; settings: MIA PaCa-2
[3] = molecular target: T1, IL6Ralpha/GP130 (Homo sapiens) (UniProt P08887+P40189); experiment: Inhibition of IL-6Ralpha/GP130 interaction in human PANC-1 cells assessed as inhibition of IL-6-induced STAT3 phosphorylation at Y705 at 25 uM […] measured after 24 hrs by Western blot analysis; type: cell-based
T1 sequence (P08887 whole entry, looked up, one chain of several): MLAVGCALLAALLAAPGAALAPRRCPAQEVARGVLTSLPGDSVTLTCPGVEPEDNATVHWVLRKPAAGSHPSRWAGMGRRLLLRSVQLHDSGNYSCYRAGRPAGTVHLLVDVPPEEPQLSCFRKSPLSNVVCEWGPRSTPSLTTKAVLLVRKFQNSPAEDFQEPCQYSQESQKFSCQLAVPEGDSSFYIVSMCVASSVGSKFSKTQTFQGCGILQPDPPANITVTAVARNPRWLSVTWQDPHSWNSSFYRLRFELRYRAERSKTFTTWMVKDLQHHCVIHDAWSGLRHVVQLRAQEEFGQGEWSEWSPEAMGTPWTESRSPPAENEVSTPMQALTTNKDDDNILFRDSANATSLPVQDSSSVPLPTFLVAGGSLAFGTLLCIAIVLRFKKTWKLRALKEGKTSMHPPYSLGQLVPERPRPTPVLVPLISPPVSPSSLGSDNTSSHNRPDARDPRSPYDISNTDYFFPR
Method in brief: (§1)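 PANC-1 cells (GP130+, ER−) in DMEM/10% FBS, stimulated with 50 ng/ml IL-6 or IFN-γ for 30 min before compound (10-50µM range), then 24 h at 60-80% confluence with 10% FBS. Whole-cell extracts made in RIPA with protease inhibitors. Blotted for pSTAT3 (Tyr705), STAT3, pSTAT1 (Tyr701), STAT1 and GAPDH, with chemiluminescent detection.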

[4] = Cytotoxicity against ER-negative human SUM159 cells assessed as cell viability after 72 hrs by MTT assay in presence of IL-6; type: functional, cell-based; settings: SUM-159-PT
Method in brief: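 SUM159 (ER negative) seeded at 3,000 cells/well, given […] compound in triplicate with 10% FBS. Incubated 72 h at 37 °C, then MTT read-out, absorbance at 595 nm. IC50 from curve fitting.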

[5] = molecular target: T1, IL6Ralpha/GP130 (Homo sapiens); experiment: Inhibition of IL-6Ralpha/GP130 interaction in ER-negative human SUM159 cells overexpressing IL-6 assessed as inhibition of constitutive STAT3 phosphorylation at Y705 at 10 to 30 uM after 24 hrs by Western blot analysis; type: cell-based
Method in brief: (§2)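 Constitutive STAT3 activity in SUM159 (ER negative) cells grown in DMEM/10% FBS. Compound (10-50µM) or DMSO added at 60-80% confluence with 10% FBS for 24 h. RIPA whole-cell lysates run on SDS-PAGE and immunoblotted overnight at 4 °C for pSTAT3 (Tyr705), STAT3 and GAPDH. Detection by chemiluminescence.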

PANC-1 = experiment: Inhibition of IFN-gamma receptor/GP130 interaction in human PANC-1 cells assessed as inhibition of IFN-gamma-induced STAT1 phosphorylation at Y701 at 25 uM […] measured after 24 hrs by Western blot analysis; type: cell-based; method in brief: as §1
[6] = molecular target: T2, Interleukin-6 receptor subunit beta (Homo sapiens, UniProt P40189); experiment: Binding affinity to GP130 (unknown origin) by surface plasmon resonance analysis
T2 sequence (P40189 whole entry): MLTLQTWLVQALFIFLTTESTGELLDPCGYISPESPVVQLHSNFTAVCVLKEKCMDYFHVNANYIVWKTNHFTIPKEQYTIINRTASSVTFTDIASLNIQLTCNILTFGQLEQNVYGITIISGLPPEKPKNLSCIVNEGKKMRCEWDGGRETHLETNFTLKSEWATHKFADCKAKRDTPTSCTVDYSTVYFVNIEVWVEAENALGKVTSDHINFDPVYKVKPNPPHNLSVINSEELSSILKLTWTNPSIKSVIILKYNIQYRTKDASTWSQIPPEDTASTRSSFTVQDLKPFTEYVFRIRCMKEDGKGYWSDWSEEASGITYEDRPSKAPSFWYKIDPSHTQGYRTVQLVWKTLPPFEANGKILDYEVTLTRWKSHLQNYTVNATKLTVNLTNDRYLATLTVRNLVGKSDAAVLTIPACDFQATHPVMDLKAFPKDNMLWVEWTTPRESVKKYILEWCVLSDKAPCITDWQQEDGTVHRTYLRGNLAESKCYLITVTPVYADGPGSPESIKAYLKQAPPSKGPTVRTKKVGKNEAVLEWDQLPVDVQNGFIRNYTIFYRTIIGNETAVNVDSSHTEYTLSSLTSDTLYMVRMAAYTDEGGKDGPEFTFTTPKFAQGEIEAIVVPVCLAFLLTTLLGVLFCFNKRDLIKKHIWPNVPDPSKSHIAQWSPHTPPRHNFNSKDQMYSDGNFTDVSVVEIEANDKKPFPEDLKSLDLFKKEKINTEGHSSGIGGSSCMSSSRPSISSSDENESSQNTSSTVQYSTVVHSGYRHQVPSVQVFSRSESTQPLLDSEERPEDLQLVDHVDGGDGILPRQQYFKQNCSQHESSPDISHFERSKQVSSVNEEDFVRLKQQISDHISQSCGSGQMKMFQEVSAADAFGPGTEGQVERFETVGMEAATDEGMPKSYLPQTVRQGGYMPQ

[7] = molecular target: T1, IL6Ralpha/GP130 (Homo sapiens); experiment: Inhibition of IL-6Ralpha/GP130 interaction in ER-negative human SUM159 cells overexpressing IL-6 assessed as inhibition of constitutive STAT3 phosphorylation at Y705 at 15 to 50 uM after 24 hrs by Western blot analysis; type: cell-based; method in brief: as §2

Row | inhibition [1] | inhibition [3] | inhibition [5] | Kd [6] [µM] | inhibition [7] | SMILES | IC50 [2] [µM] | IC50 [4] [µM] | inhibition (PANC-1)
1 | inactive | Active | Active | – | – | Cc1c(-c2ccc(O)cc2)n(Cc2ccc(OCCN3CCCCCC3)cc2)c2ccc(O)cc12 [BAZEDOXIFENE] | 9.7 | 24.9 | inactive
2 | – | – | – | 288 | – | CCCCC1=C(C)C(=O)[C@](C)(CN2c3ccccc3[C@]3(O)CCOC23)C1=O (stereo partly drawn) [MADINDOLINE A] | – | > 250 | –
3 | inactive | – | – | – | Active | O=C(c1ccc(OCCN2CCCCC2)cc1)c1c(-c2ccc(O)cc2)sc2cc(O)ccc12 [RALOXIFENE] | 26.3 | 43.2 | inactive
